The results in this text go back to ChEMBL document CHEMBL1629506, “Design, synthesis and structure-activity relationship study of novel pyrazole-based heterocycles as potential antitumor agents” (Eur J Med Chem, 2010).

The subject of series [1] is NCI/ADR-RES. Put plainly: Growth inhibition of human NCI/ADR-RES cells after 48 hrs by sulforhodamine B assay. In kind it is functional. In outline:
(§1)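 Cells were plated at 5000–40,000 cells/well, depending on doubling time, and preincubated 24 h at 37 °C in 5% CO2. Time-zero plates were TCA-fixed at drug addition. Compounds were dissolved in DMSO and tested at five concentrations (10-fold or ½-log dilutions) for 48 h. Cells were fixed with cold TCA, stained with 0.4% sulforhodamine B and read at 515 nm. GI50 was taken as the concentration giving 50% growth.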

The test system of series [2] is MCF7. As to the kind of experiment: Growth inhibition of human MCF7 cells after 48 hrs by sulforhodamine B assay. Format: functional. The following applies: MCF7, 48 h. In outline: as §1
For orientation: The SRB assay estimates cell density from bound dye.

Series [3] in a line: Growth inhibition of human Hs 578T cells after 48 hrs by sulforhodamine B assay. Format: functional. In outline:
as §1

Series [4] has as its system SK-OV-3. Put plainly: Growth inhibition of human SKOV3 cells after 48 hrs by sulforhodamine B assay. Format: functional. To be noted: SK-OV-3, 48 h. Put shortly:
as §1

A short description of series [5]: Acute toxicity in mouse after 24 hrs. Format: organism-based. To be noted: in vivo. In outline:
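Adult mice of both sexes, acclimatized 1 week (12 h light/dark, 21–23 °C), fasted 12 h before dosing. 30 mice in 6 groups of 5 each got a single oral gavage dose, at different dose levels, of a fine-powder aqueous suspension. LD50 was determined, with values as group means of five mice.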

Series [6] relates to MDA-MB-231. Put plainly: Growth inhibition of human MDA-MB-231cells after 48 hrs by sulforhodamine B assay. Format: functional. To be noted: MDA-MB-231, 48 h. Put shortly: as §1
In series [7] the test system is IGROV-1. As to the kind of experiment: Growth inhibition of human IGROV1 cells after 48 hrs by sulforhodamine B assay. Format: functional. To be noted: IGROV-1, 48 h. Put shortly:
as §1

In series [8] the test system is BT-549. Put plainly: Growth inhibition of human BT549 cells after 48 hrs by sulforhodamine B assay. Format: functional. To be noted: BT-549, 48 h. Put shortly: as §1
For series [9], the system named is Rattus norvegicus. As to the kind of experiment: Antiestrogenic activity in Sprague-Dawley rat assessed as reduction in estradiol induced uterine weight upto 0.06 ug, po after 8 days. Format: functional. Also on record: scale not given: the % may be the effect or the level left. Put shortly: (§2)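 Immature ovariectomized female Sprague-Dawley rats (~55 g), groups of 12. Estradiol 0.03–0.05 given s.c. daily for 7 days, with test compound or letrozole reference at various doses up to 0.06 per animal, given orally in 0.5% carboxymethylcellulose. Controls received estradiol alone. Uterine weights were taken on day 8 and group means expressed as % reduction versus estradiol-only controls. Potency was taken relative to letrozole.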

The test system of series [10] is Rattus norvegicus. Put plainly: Antiestrogenic activity in Sprague-Dawley rat assessed as reduction in estradiol induced uterine weight 0.06 ug, po after 8 days relative to letrozole. Format: functional. Put shortly:
as §2

For series [11], the system named is OVCAR-4. Put plainly: Growth inhibition of human OVCAR4 cells after 48 hrs by sulforhodamine B assay. In kind it is functional. To be noted: OVCAR-4, 48 h. In outline: as §1
The test system of series [12] is MDA-MB-435. Put plainly: Growth inhibition of human MDA-MB-435 cells after 48 hrs by sulforhodamine B assay. In kind it is functional. To be noted: MDA-MB-435, 48 h. Put shortly: as §1
Series [13] concerns MDA-N. As to the kind of experiment: Growth inhibition of human MDA-N cells after 48 hrs by sulforhodamine B assay. Format: functional. Put shortly: as §1
Series [14] deals with OVCAR-5. Put plainly: Growth inhibition of human OVCAR5 cells after 48 hrs by sulforhodamine B assay. In kind it is functional. The following applies: OVCAR-5, 48 h. In outline:
as §1

For series [15], the system named is OVCAR-8. Put plainly: Growth inhibition of human OVCAR8 cells after 48 hrs by sulforhodamine B assay. Format: functional. The following applies: OVCAR-8, 48 h. In outline:
as §1

The test system of series [16] is OVCAR-3. Put plainly: Growth inhibition of human OVCAR3 cells after 48 hrs by sulforhodamine B assay. In kind it is functional. The following applies: OVCAR-3, 48 h. In outline: as §1
Series [17] deals with T47D. As to the kind of experiment: Growth inhibition of human T47D cells after 48 hrs by sulforhodamine B assay. In kind it is functional. Put shortly:
as §1

Structures are written as SMILES. A value given as a limit tells only on which side of the number the result lay.

The term GI50 denotes the concentration that inhibits growth by half. The LD50 is the dose at which mortality reaches 50%. Turning to `Cc1nnc(-c2nn(-c3ccccc3)c(-c3ccccc3)c2C#N)c2cn(-c3ccccc3)nc12`, the GI50 in series [1] is greater than 100 µM; in series [2] it was 8.46 µM; in series [3] it was 1.39 µM; in series [4] it was 36.8 µM; in series [6], greater than 100 µM; in series [7], 92 µM. The GI50 in [8] is 96.8 µM; in series [11], 56.4 µM; in [12] it was greater than 100 µM; in series [13] it was 38.4 µM; in [14], greater than 100 µM; in series [15] it was greater than 100 µM. For the same compound, the GI50 in series [16] was 96.8 µM; in series [17], 9.14 µM. For the same compound, the median lethal dose (LD50) at 24 h in [5] was 32.5 mg/kg. Also, the Activity in [9] is 23.97%. Moreover, in series [10], the potency ratio vs letrozole turned out to be 1.1.
For `N#Cc1c(-c2nnc(O)c3nn(-c4ccccc4)cc23)nn(-c2ccccc2)c1-c1ccccc1`, the 50% growth inhibitory concentration (GI50) in series [1] is 2.76 µM; in series [2], greater than 100 µM; in [3], 46.8 µM; in series [4] it was 36.8 µM; in series [6] it was 6.21 µM; in [7] it was 92.2 µM. The GI50 in [8] is 44.8 µM; in [11], 26.4 µM; in series [12], 21.8 µM; in series [13], 13.8 µM; in series [14], 61.8 µM; in series [15], 61.5 µM. Also, the GI50 was greater than 100 µM in [16] and 2.95 µM in [17]. In series [5], the median lethal dose (LD50) at 24 h was found to be 114 mg/kg. Moreover, in [9], the Activity is given as 32.86%. Besides, the potency ratio vs letrozole in series [10] is 1.51.
As to `N#Cc1c(C(=O)c2cn(-c3ccc(Cl)cc3)nc2C(=O)Nc2ccccc2)nn(-c2ccccc2)c1-c1ccccc1`, the GI50 in series [1] is greater than 100 µM; in [2], greater than 100 µM; in series [3], 8.84 µM; in series [4], 9.42 µM; in [6] it was greater than 100 µM; in [7], 99.5 µM. For the same compound, the GI50 was 11.8 µM in [8]; 28.4 µM in [11]; 2.03 µM in [12]; greater than 100 µM in [13]; greater than 100 µM in series [14]; greater than 100 µM in [15]. The GI50 in [16] is 23.8 µM; in [17], 33 µM. In addition, the LD50 at 24 h in series [5] turned out to be 101 mg/kg. The Activity in series [9] is 34.87%. Moreover, in [10], the potency ratio vs letrozole was found to be 1.61.
Turning to `Cc1ccc(-n2cc(C(=O)c3nn(-c4ccccc4)c(-c4ccccc4)c3C#N)c(C(=O)Nc3ccccc3)n2)cc1`, the GI50 in series [1] turned out to be 2.48 µM; in series [2] it was 34.4 µM; in [3], 63.2 µM; in series [4], 9.42 µM; in [6] it was 6.27 µM; in [7] it was 16.6 µM. Moreover, the GI50 in series [8] is greater than 100 µM; in series [11], 7.56 µM; in series [12] it was 2.23 µM; in series [13], 5.49 µM; in series [14] it was 9.72 µM; in series [15], 9.52 µM. The GI50 came out at 7.66 µM in [16] and 30.8 µM in [17]. Moreover, in series [5], the median lethal dose (LD50) at 24 h amounted to 122 mg/kg. Also, the Activity in [9] is reported as 34.65%. For the same compound, the potency ratio vs letrozole in [10] is 1.6.
Regarding `N#Cc1c(C(=O)c2cn(-c3ccccc3)nc2-c2ccccc2)nn(-c2ccccc2)c1-c1ccccc1`, the concentration for 50% growth inhibition (GI50) was 98 µM in [1]; 33.3 µM in series [2]; greater than 100 µM in series [3]; greater than 100 µM in series [4]; 49.8 µM in series [6]; greater than 100 µM in series [7]. Also, the 50% growth inhibitory concentration (GI50) in [8] came to 1.12 µM; in series [11] it was 5.49 µM; in series [12], 61 µM; in series [13], 3.36 µM; in [14] it was 6.23 µM; in series [15] it was 9.83 µM. The figures for the GI50 in series [16] and in [17] were 4.94 µM and 28 µM, respectively. Besides, the median lethal dose (LD50) at 24 h in series [5] is 122 mg/kg. In addition, the Activity in series [9] worked out at 23.54%. The potency ratio vs letrozole in [10] came out at 1.08.
Turning to `CCOC(=O)c1nn(-c2ccc(Cl)cc2)cc1C(=O)c1nn(-c2ccccc2)c(-c2ccccc2)c1C#N`, the 50% growth inhibitory concentration (GI50) was greater than 100 µM in series [1]; greater than 100 µM in [2]; 65 µM in series [3]; 30.8 µM in series [4]; greater than 100 µM in series [6]; 93.2 µM in [7]. In addition, the concentration for 50% growth inhibition (GI50) is 39.8 µM in series [8]; 45.8 µM in series [11]; 71.8 µM in [12]; 62.3 µM in series [13]; 61.2 µM in [14]; 65.8 µM in series [15]. Further, the GI50 in [16] and in series [17] was greater than 100 µM each time. In [5], this compound showed a 50% lethal dose (LD50) at 24 h of 143 mg/kg. Also, in series [9], the Activity was found to be 34.86%. Further, the potency ratio vs letrozole in [10] came out at 1.61.
For `N#Cc1c(-c2nnc(-c3nn(-c4ccccc4)c(-c4ccccc4)c3C#N)c3nn(-c4ccc(Cl)cc4)cc23)nn(-c2ccccc2)c1-c1ccccc1`, the 50% growth inhibitory concentration (GI50) in series [1] amounted to 7.46 µM; in [2], 9.42 µM; in series [3], 9.72 µM; in [4] it was 36.8 µM; in [6] it was 7.9 µM; in [7], 98 µM. Moreover, the GI50 in [8] was 1.02 µM; in [11], 43.8 µM; in series [12], 9.2 µM; in [13], 2.26 µM; in series [14], greater than 100 µM; in [15] it was 61.8 µM. In addition, the GI50 in [16] is 95.8 µM; in series [17] it was 16 µM. The same compound showed a 50% lethal dose (LD50) at 24 h in series [5] of 112 mg/kg. Besides, in series [9], the Activity was 43.41%. Also, the potency ratio vs letrozole in series [10] amounted to 2.
Consider `Cc1ccc(-n2cc(C(=O)c3nn(-c4ccccc4)c(-c4ccccc4)c3C#N)c(C(=O)c3nn(-c4ccccc4)c(-c4ccccc4)c3C#N)n2)cc1`, for which the concentration for 50% growth inhibition (GI50) in [1] is greater than 100 µM; in [2], 0.061 µM; in [3], 37.4 µM; in [4], 38.8 µM; in series [6], greater than 100 µM; in [7], 0.022 µM. Also, the GI50 in [8] was 2.47 µM; in [11], 30.4 µM; in series [12], greater than 100 µM; in [13], 26.8 µM; in series [14] it was 36.8 µM; in series [15], 20.3 µM. For the same compound, the GI50 was 99.8 µM in [16] and 25.7 µM in series [17]. Moreover, the LD50 at 24 h in series [5] amounted to 211 mg/kg. Besides, the Activity in series [9] came out at 32.43%. For the same compound, the potency ratio vs letrozole in [10] was 1.49.
